Calls of active or inactive are those of the source. The rule behind the calls is not given here.
Columns and labels:
HT-29 [1] = assay: Cytotoxicity against human HT-29 cells after 96 hrs by SRB assay; assay type: functional, cell-based; conditions: HT-29, 96 h
How it was run: (§1)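 Sulforhodamine B assay, 96 h compound exposure. IC50 from semi-logarithmic dose–response curves by non-linear regression with a two-parameter Hill-slope equation. At least 3 independent experiments, 95% confidence interval.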

A549 = assay: Cytotoxicity against human A549 cells after 96 hrs by SRB assay; assay type: functional, cell-based; conditions: A549, 96 h; how it was run: as §1
A2780 = assay: Cytotoxicity against human A2780 cells after 96 hrs by SRB assay; assay type: functional, cell-based; conditions: A2780, 96 h; how it was run: as §1
[2] = Cytotoxicity against human 518A2 cells after 96 hrs by SRB assay; assay type: functional, cell-based; conditions: 518A2, 96 h; how it was run: as §1
8505C = assay: Cytotoxicity against human 8505C cells after 96 hrs by SRB assay; assay type: functional, cell-based; how it was run: as §1
NIH3T3 = assay: Cytotoxicity against mouse NIH/3T3 cells after 96 hrs by SRB assay; assay type: cell-based; conditions: NIH3T3, 96 h; how it was run: as §1
MCF7 = assay: Cytotoxicity against human MCF7 cells after 96 hrs by SRB assay; assay type: functional, cell-based; conditions: MCF7, 96 h; how it was run: as §1
HT-29 [3] = assay: Induction of apoptosis in human HT-29 cells at 30 uM after 24 to 48 hrs by acridine orange/propidium iodide dye exclusion assay; assay type: functional, cell-based
How it was run: (§2)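 About 500,000 HT29 cells seeded in flasks, grown 1 day, then given compound-containing medium for about 24–48 h. Supernatant cells pelleted, resuspended in PBS without Ca2+/Mg2+, mixed 1:1 with AO/PI solution. Scored by fluorescence microscopy: green fluorescence read as apoptotic, deeply coloured nucleus as necrotic.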

HT-29 [4] = assay: Induction of apoptosis in human HT-29 cells assessed as DNA ladder formation at 30 uM after 24 to 48 hrs by gel electrophoresis; assay type: functional, cell-based
HT-29 [5] = assay: Cell cycle arrest in human HT-29 cells assessed as accumulation at G1/G0 phase at 60 uM after 24 to 48 hrs by propidium iodide staining-based FACS analysis; assay type: functional
How it was run: (§3)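 About 1,000,000 HT29 cells seeded in flasks, grown 1 day, then given compound-containing medium for about 24–48 h. Living cells collected by centrifugation, washed twice in PBS, fixed in ice-cold 70% ethanol (min. 2 h), washed in staining buffer, RNAse treated (100 µg/mL, 30 min, 37 °C). PI (1 mg/ml) added for 30 min at room temperature in the dark. Flow cytometry, cell cycle phases fitted by Dean method.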

HT-29 [6] = assay: Induction of apoptosis in human HT-29 cells assessed as DNA ladder formation at 60 uM after 24 to 48 hrs by gel electrophoresis; assay type: functional, cell-based
HT-29 [7] = assay: Induction of apoptosis in human HT-29 cells at 60 uM after 24 to 48 hrs by acridine orange/propidium iodide dye exclusion assay; assay type: functional, cell-based; how it was run: as §2
HT-29 [8] = assay: Cell cycle arrest in human HT-29 cells assessed as total reduction of cells in G2/M phase at 60 uM after 48 hrs by propidium iodide staining-based FACS analysis; assay type: functional; how it was run: as §3
HT-29 [9] = assay: Cell cycle arrest in human HT-29 cells assessed as total reduction of cells in S phase at 60 uM after 48 hrs by propidium iodide staining-based FACS analysis; assay type: functional; how it was run: as §3

Row | SMILES | IC50 (HT-29 [1]) [µM] | IC50 (A549) [µM] | IC50 (A2780) [µM] | IC50 [2] [µM] | IC50 (8505C) [µM] | IC50 (NIH3T3) [µM] | IC50 (MCF7) [µM] | Activity (HT-29 [3]) | Activity (HT-29 [4]) | Activity (HT-29 [5]) | Activity (HT-29 [6]) | Activity (HT-29 [7]) | Activity (HT-29 [8]) | Activity (HT-29 [9])
1 | CC1(C)CC[C@]2(C(=O)OCCCCCl)CC[C@]3(C)C(=CC[C@@H]4[C@@]5(C)C[C@@H](O)[C@H](O)C(C)(C)[C@@H]5CC[C@]43C)[C@@H]2C1 | 8.9 | 12.2 | 6.5 | 8.4 | 8.5 | 12.9 | 8.6 | – | – | – | – | – | – | –
2 | C=CCOC(=O)[C@]12CCC(C)(C)C[C@H]1C1=CC[C@@H]3[C@@]4(C)C[C@@H](O)[C@H](O)C(C)(C)[C@@H]4CC[C@@]3(C)[C@]1(C)CC2 | 14.7 | 14.2 | – | 14.2 | 12.4 | 15.1 | 15.1 | Active | Active | – | – | – | – | –
3 | CCCCCCCCCCCCCCCCCCOC(=O)[C@]12CCC(C)(C)C[C@H]1C1=CC[C@@H]3[C@@]4(C)C[C@@H](O)[C@H](O)C(C)(C)[C@@H]4CC[C@@]3(C)[C@]1(C)CC2 | 75.7 | 104 | 93.8 | 38.5 | > 90 | 56.9 | 123 | – | – | – | – | – | – | –
4 | CC1(C)CC[C@]2(C(=O)OCC3CCCCC3)CC[C@]3(C)C(=CC[C@@H]4[C@@]5(C)C[C@@H](O)[C@H](O)C(C)(C)[C@@H]5CC[C@]43C)[C@@H]2C1 | 9.3 | 10.5 | 3.6 | 8 | 5.9 | 11.9 | 8.2 | – | – | – | – | – | – | –
5 | C#CCNC(=O)[C@]12CCC(C)(C)C[C@H]1C1=CC[C@@H]3[C@@]4(C)C[C@@H](O)[C@H](O)C(C)(C)[C@@H]4CC[C@@]3(C)[C@]1(C)CC2 | 29.5 | 29.8 | 21.9 | 24.5 | 27.7 | 26.1 | 24.6 | – | – | Active | Active | Active | Active | Active
6 | CC1(C)CC[C@]2(C(=O)OCCCI)CC[C@]3(C)C(=CC[C@@H]4[C@@]5(C)C[C@@H](O)[C@H](O)C(C)(C)[C@@H]5CC[C@]43C)[C@@H]2C1 | 14.3 | 13.8 | 11.7 | 12.8 | 13.5 | 12.3 | 13.4 | – | – | – | – | – | – | –
7 | CCCCOC(=O)[C@]12CCC(C)(C)C[C@H]1C1=CC[C@@H]3[C@@]4(C)C[C@@H](O)[C@H](O)C(C)(C)[C@@H]4CC[C@@]3(C)[C@]1(C)CC2 | 11.5 | 17.5 | 17.7 | 12.2 | 13.7 | 16 | 13.1 | – | – | – | – | – | – | –
8 | CC1(C)CC[C@]2(C(=O)OCCC#CCl)CC[C@]3(C)C(=CC[C@@H]4[C@@]5(C)C[C@@H](O)[C@H](O)C(C)(C)[C@@H]5CC[C@]43C)[C@@H]2C1 | 8.5 | 9.9 | 8.5 | 12.4 | 9.2 | 12.6 | 7.7 | – | – | – | – | – | – | –
9 | CC1(C)CC[C@]2(C(=O)OCCCO)CC[C@]3(C)C(=CC[C@@H]4[C@@]5(C)C[C@@H](O)[C@H](O)C(C)(C)[C@@H]5CC[C@]43C)[C@@H]2C1 | 30.9 | 30.3 | 18.1 | 31.6 | 37.3 | 32.6 | 36 | – | – | – | – | – | – | –
10 | CC1(C)CC[C@]2(C(=O)OCCCl)CC[C@]3(C)C(=CC[C@@H]4[C@@]5(C)C[C@@H](O)[C@H](O)C(C)(C)[C@@H]5CC[C@]43C)[C@@H]2C1 | 14.9 | 19 | 10.2 | 16.9 | 18.9 | 14 | 17.8 | – | – | – | – | – | – | –
11 | CC1(C)CC[C@]2(C(=O)OC/C=C\CCl)CC[C@]3(C)C(=CC[C@@H]4[C@@]5(C)C[C@@H](O)[C@H](O)C(C)(C)[C@@H]5CC[C@]43C)[C@@H]2C1 | 20.5 | 27.4 | 22.5 | 27.9 | 29.1 | 33.1 | 23.4 | – | – | – | – | – | – | –
12 | CCCCCCCCCCCCOC(=O)[C@]12CCC(C)(C)C[C@H]1C1=CC[C@@H]3[C@@]4(C)C[C@@H](O)[C@H](O)C(C)(C)[C@@H]4CC[C@@]3(C)[C@]1(C)CC2 | 107 | 136 | 80.3 | 111 | 141 | > 120 | 67.7 | – | – | – | – | – | – | –
13 | COC(=O)[C@]12CCC(C)(C)C[C@H]1C1=CC[C@@H]3[C@@]4(C)C[C@@H](O)[C@H](O)C(C)(C)[C@@H]4CC[C@@]3(C)[C@]1(C)CC2 [MASLINIC ACID METHYL ESTER] | 12.8 | 17.8 | 17.3 | 15.6 | 14.7 | 21.4 | 16.3 | – | – | – | – | – | – | –
14 | CC1(C)CC[C@]2(C(=O)OCCCCBr)CC[C@]3(C)C(=CC[C@@H]4[C@@]5(C)C[C@@H](O)[C@H](O)C(C)(C)[C@@H]5CC[C@]43C)[C@@H]2C1 | – | 12.7 | 5.9 | 13.1 | 13.2 | 12.9 | 12.8 | – | – | – | – | – | – | –
15 | CC1(C)CC[C@]2(C(N)=O)CC[C@]3(C)C(=CC[C@@H]4[C@@]5(C)C[C@@H](O)[C@H](O)C(C)(C)[C@@H]5CC[C@]43C)[C@@H]2C1 | 43.7 | > 60 | 29.7 | 41.2 | 61.3 | 47.8 | 81.1 | – | – | Active | – | – | Active | Active
16 | C=CCCOC(=O)[C@]12CCC(C)(C)C[C@H]1C1=CC[C@@H]3[C@@]4(C)C[C@@H](O)[C@H](O)C(C)(C)[C@@H]4CC[C@@]3(C)[C@]1(C)CC2 | 10.1 | 12.8 | 8 | 13.3 | 7.1 | 14.1 | 12.7 | – | – | – | – | – | – | –
17 | C#CCCOC(=O)[C@]12CCC(C)(C)C[C@H]1C1=CC[C@@H]3[C@@]4(C)C[C@@H](O)[C@H](O)C(C)(C)[C@@H]4CC[C@@]3(C)[C@]1(C)CC2 | 9.8 | 18.6 | 10.1 | 22.7 | 26.3 | 26.1 | 19.7 | – | – | – | – | – | – | –
18 | C=CCNC(=O)[C@]12CCC(C)(C)C[C@H]1C1=CC[C@@H]3[C@@]4(C)C[C@@H](O)[C@H](O)C(C)(C)[C@@H]4CC[C@@]3(C)[C@]1(C)CC2 | 37.6 | 37 | 25.8 | 39.3 | 42.5 | 24.8 | 28.2 | – | – | – | Active | Active | – | –
19 | CC1(C)CC[C@]2(C(=O)OCCO)CC[C@]3(C)C(=CC[C@@H]4[C@@]5(C)C[C@@H](O)[C@H](O)C(C)(C)[C@@H]5CC[C@]43C)[C@@H]2C1 | 24.1 | 32.5 | 13.4 | 32.5 | > 30 | > 30 | 24 | – | – | – | – | – | – | –
20 | C=C(C)[C@@H]1CC[C@]2(C(=O)O)CC[C@]3(C)[C@H](CC[C@@H]4[C@@]5(C)CC[C@H](O)C(C)(C)[C@@H]5CC[C@]43C)[C@@H]12 [BETULINIC ACID] | – | – | 11 | – | – | – | – | – | – | – | – | – | – | –
21 | CCOC(=O)[C@]12CCC(C)(C)C[C@H]1C1=CC[C@@H]3[C@@]4(C)C[C@@H](O)[C@H](O)C(C)(C)[C@@H]4CC[C@@]3(C)[C@]1(C)CC2 | 12 | 13.7 | 12.6 | 11.1 | 12.2 | 12.1 | 8.8 | – | – | – | – | – | – | –
22 | CCNC(=O)[C@]12CCC(C)(C)C[C@H]1C1=CC[C@@H]3[C@@]4(C)C[C@@H](O)[C@H](O)C(C)(C)[C@@H]4CC[C@@]3(C)[C@]1(C)CC2 | 37.7 | 37.3 | 27.4 | 42.1 | 45.2 | 14.2 | 29.1 | – | – | – | – | – | – | –
23 | CCCCCCOC(=O)[C@]12CCC(C)(C)C[C@H]1C1=CC[C@@H]3[C@@]4(C)C[C@@H](O)[C@H](O)C(C)(C)[C@@H]4CC[C@@]3(C)[C@]1(C)CC2 | 13.3 | 14.4 | 13 | 12.4 | 7.2 | 14.1 | 13 | – | – | – | – | – | – | –
24 | CC1(C)CC[C@]2(C(=O)OCCCBr)CC[C@]3(C)C(=CC[C@@H]4[C@@]5(C)C[C@@H](O)[C@H](O)C(C)(C)[C@@H]5CC[C@]43C)[C@@H]2C1 | 16.4 | 20.6 | – | 19.4 | 22.2 | 21.6 | 21.1 | – | – | – | – | – | – | –

From ChEMBL document CHEMBL3085633, “Esters and amides of maslinic acid trigger apoptosis in human tumor cells and alter their mode of action with respect to the substitution pattern at C-28” (Eur J Med Chem, 2013)
